ChEMBL document CHEMBL1144701, “Synthesis and anti-HIV1 biological activity of novel 5''-ATSAO compounds” (Bioorg Med Chem, 2008)

What was measured:
[1] = tested on: Human immunodeficiency virus 1; test: Antiviral activity against HIV1 3B in CEM cells assessed as inhibition of virus-induced cytopathogenicity after 4 days; assay type: functional, organism-based; conditions: Human immunodeficiency virus 1, 3B, CCRF-CEM, 96 h
Procedure, shortened: (§1)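 CEM cells at 4 × 10⁵/mL infected with about 100 CCID₅₀ per mL of cell suspension (HIV-1 IIIB or HIV-2 ROD). Infected suspension mixed 1:1 with serial compound dilutions. Giant cell formation scored microscopically after 4 days. EC₅₀ is the concentration inhibiting virus-induced cytopathicity by 50%.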

[2] = tested on: Human immunodeficiency virus 2; test: Antiviral activity against HIV2 ROD in CEM cells assessed as inhibition of virus-induced cytopathogenicity after 4 days; assay type: functional, organism-based; conditions: Human immunodeficiency virus 2, ROD, CCRF-CEM, 96 h; procedure, shortened: as §1
[3] = Cytotoxicity against mock-infected human CEM cells assessed as reduction of cell viability after 4 days; assay type: cell-based; conditions: mock-infected CEM (CCRF-CEM) cells
Procedure, shortened: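 Mock-infected CEM cells, plated as in the parallel infection assay at 4 × 10⁵/mL, mixed 1:1 with serial compound dilutions. CC₅₀ is the concentration reducing the number of viable cells by 50%.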

[4] = tested on: Human immunodeficiency virus 1; test: Antiviral activity against HIV1 in MT4 cells; assay type: functional, organism-based; conditions: Human immunodeficiency virus 1, MT4

Row | SMILES | EC50 [1] [nM] | EC50 [2] [µM] | CC50 at 96 h [3] [µM] | EC50 [4] [nM]
1 | Cc1cn([C@@H]2O[C@H](CO[Si](C)(C)C(C)(C)C)[C@@]3(NS(=O)(=O)C(c4ccccc4)=C3N)[C@H]2O[Si](C)(C)C(C)(C)C)c(=O)n(C(=O)OC(C)(C)C)c1=O | > 50000 | 30 | ≥ 10 | –
2 | Cc1cn([C@@H]2O[C@H](CO[Si](C)(C)C(C)(C)C)[C@@]3(NS(=O)(=O)C(c4ccccc4)=C3N)[C@H]2O[Si](C)(C)C(C)(C)C)c(=O)[nH]c1=O | ≥ 2000 | ≥ 2 | ≥ 10 | –
3 | Cc1cn([C@@H]2O[C@H](CO[Si](C)(C)C(C)(C)C)[C@]3(C(N)=C(c4ccccc4)S(=O)(=O)N3C)[C@H]2O[Si](C)(C)C(C)(C)C)c(=O)n(C)c1=O | > 2000 | > 2 | 10.9 | –
4 | Cc1cn([C@@H]2O[C@H](CO[Si](C)(C)C(C)(C)C)[C@@]3(NS(=O)(=O)C(c4ccccc4)=C3N)[C@H]2O[Si](C)(C)C(C)(C)C)c(=O)n(C)c1=O | > 50000 | > 50 | ≥ 10 | –
5 | Cc1cn([C@@H]2O[C@H](CO[Si](C)(C)C(C)(C)C)[C@@]3(NS(=O)(=O)C=C3N)[C@H]2O[Si](C)(C)C(C)(C)C)c(=O)[nH]c1=O | 330 | > 100 | 19.1 | 130
6 | Cc1cn([C@@H]2O[C@H](CO[Si](C)(C)C(C)(C)C)[C@@]3(OS(=O)(=O)C=C3N)[C@H]2O[Si](C)(C)C(C)(C)C)c(=O)[nH]c1=O | – | > 4 | 16 | –
7 | CCn1c(=O)c(C)cn([C@@H]2O[C@H](CO[Si](C)(C)C(C)(C)C)[C@@]3(NS(=O)(=O)C(c4ccccc4)=C3N)[C@H]2O[Si](C)(C)C(C)(C)C)c1=O | > 50000 | > 50 | ≥ 10 | –
